In brackets after ≈: the same amount, converted by molar mass. Activity calls are given as the source filed them. No cut-off for these calls is given here.
Experiments:
[1] = test system: Bacillus subtilis; assay: Antimicrobial activity against Bacillus subtilis ATCC 6633 after 24 hrs by broth microdilution method; format: functional; settings: ATCC 6633, 24 h
How it was run: (§1)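 Broth dilution method. H. influenzae grown in Haemophilus Test Medium, other bacteria in Mueller Hinton Broth. Compounds dissolved in DMSO and diluted in growth medium. Incubated 24 h at 37 °C. MIC is the lowest concentration inhibiting reproduction of the organism. Drug-free tubes served as growth controls, organism-free tubes as purity controls, and solvent-only tubes as controls.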

[2] = Inhibition of Escherichia coli DNA gyrase-mediated supercoiling of pBR322 using bromothymol blue by electrophoresis
How it was run: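 E. coli gyrase supercoiling of relaxed pBR322 in 35 mM Tris–HCl pH 7.5, 24 mM KCl, 4 mM MgCl2, 2 mM DTT, 1.8 mM spermidine, 1 mM ATP, 6.5% glycerol, 0.1 mg/mL albumin. Incubated 30 min at 37 °C, stopped with chloroform/isoamyl alcohol, run on 1% agarose and gel-quantitated. IC50 is the concentration halving supercoiling versus drug-free control. ≥3 independent experiments.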

[3] = Inhibition of Escherichia coli DNA topoisomerase-4-mediated decatenation of kinetoplast DNA by electrophoresis
[4] = test system: Staphylococcus aureus; assay: Antimicrobial activity against quinolone and penicillin-resistant Staphylococcus aureus SAR72 after 24 hrs by broth microdilution method; format: functional
How it was run: (§2)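 Broth dilution in Mueller Hinton Broth; compounds dissolved in DMSO and diluted in growth medium. […] Drug-free tubes served as growth controls and organism-free tubes as purity controls, with solvent-only controls included. Ciprofloxacin, levofloxacin, moxifloxacin and gemifloxacin were the reference drugs.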

[5] = test system: Acinetobacter baumannii; assay: Antimicrobial activity against quinolone and penicillin-resistant Acinetobacter baumannii after 24 hrs by broth microdilution method; format: functional; how it was run: as §2
[6] = test system: Staphylococcus epidermidis; assay: Antimicrobial activity against Staphylococcus epidermidis ATCC 12228 after 24 hrs by broth microdilution method; format: functional; settings: ATCC 12228, 24 h; how it was run: as §1
[7] = test system: Staphylococcus epidermidis; assay: Antimicrobial activity against quinolone and penicillin-resistant Staphylococcus epidermidis SER after 24 hrs by broth microdilution method; format: functional; how it was run: as §2
[8] = test system: Staphylococcus aureus; assay: Antimicrobial activity against Staphylococcus aureus ATCC 6538 after 24 hrs by broth microdilution method; format: functional; settings: ATCC 6538, 24 h; how it was run: as §1
[9] = test system: Acinetobacter baumannii; assay: Antimicrobial activity against Acinetobacter baumannii ATCC 19606 after 24 hrs by broth microdilution method; format: functional; settings: ATCC 19606, 24 h; how it was run: as §1
[10] = test system: Pseudomonas aeruginosa; assay: Antimicrobial activity against Pseudomonas aeruginosa ATCC 9027 after 24 hrs by broth microdilution method; format: functional; settings: ATCC 9027, 24 h; how it was run: as §1
[11] = test system: Haemophilus influenzae; assay: Antimicrobial activity against Haemophilus influenzae ATCC 19418 after 24 hrs by broth microdilution method; format: functional; settings: ATCC 19418, 24 h; how it was run: as §1
[12] = test system: Staphylococcus aureus; assay: Antimicrobial activity against quinolone and penicillin-resistant Staphylococcus aureus SAR4790 after 24 hrs by broth microdilution method; format: functional; how it was run: as §2
[13] = test system: Escherichia coli; assay: Antimicrobial activity against quinolone and penicillin-resistant Escherichia coli after 24 hrs by broth microdilution method; format: functional; how it was run: as §2
[14] = test system: Escherichia coli; assay: Antimicrobial activity against Escherichia coli ATCC 8739 after 24 hrs by broth microdilution method; format: functional; settings: ATCC 8739, 24 h; how it was run: as §1
[15] = test system: Pseudomonas aeruginosa; assay: Antimicrobial activity against quinolone and penicillin-resistant Pseudomonas aeruginosa after 24 hrs by broth microdilution method; format: functional; how it was run: as §2
[16] = test system: A549; assay: Cytotoxicity against human A549 cells after 72 hrs by MTT assay; format: functional, cell-based; settings: A549, 72 h
How it was run: (§3)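 Cells kept in medium with 2 mM glutamine and 10% FBS at 37 °C, 5% CO2. Compounds dissolved in DMSO just before addition (final ≤0.1% v/v; same solvent in controls). After 72 h exposure, viability read by MTT. Triplicates, ≥3 independent experiments. Dose–response fitted with single or double Hill functions; IC50 extrapolated from curves.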

[17] = Cytotoxicity against human HDF after 72 hrs by MTT assay; format: cell-based; how it was run: as §3
[18] = test system: MCF7; assay: Cytotoxicity against human MCF7 cells after 72 hrs by MTT assay; format: functional, cell-based; settings: MCF7, 72 h; how it was run: as §3
[19] = test system: MCF7; assay: Induction of apoptosis in human MCF7 cells assessed as caspase-7 activation at 5 uM after 24 hrs by Western blotting
[20] = test system: MCF7; assay: Induction of cell death in human MCF7 cells at 5 uM after 48 hrs using Hoechst 33342/PI staining by microscopy; format: functional, cell-based
How it was run: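 MCF-7 cells exposed to compound for 48 h, then stained with Hoechst 33342/PI. Cell death quantified by fluorescence microscopy as percent values. Means of three separate experiments.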

[21] = test system: MCF7; assay: Induction of apoptosis in human MCF7 cells assessed as p53 accumulation after 24 hrs by Western blotting

Row | Structure (SMILES) | MIC [1] [µg/mL] | IC50 [2] [µg/mL] | IC50 [3] [µg/mL] | MIC ([4]; SAR72, 24 h) [µg/mL] | MIC [5] | MIC [6] [µg/mL] | MIC [7] | MIC [8] [µg/mL] | MIC [9] [µg/mL] | MIC [10] [µg/mL] | MIC [11] [µg/mL] | MIC ([12]; SAR4790, 24 h) [µg/mL] | MIC [13] | MIC [14] [µg/mL] | MIC [15] | IC50 [16] [µM] | IC50 [17] [µM] | IC50 [18] [µM] | other results
1 | O=C(O)c1cn(C2CC2)c2cc(N3CCNCC3)c(F)cc2c1=O [CIPROFLOXACIN] | 0.03 (≈ 0.0905 µM) | 0.34 (≈ 1.03 µM) | 4.6 (≈ 13.9 µM) | 100 (≈ 302 µM) | > 100 µg/mL | 0.07 (≈ 0.211 µM) | 100 µg/mL (≈ 302 µM) | 0.3 (≈ 0.905 µM) | 0.7 (≈ 2.11 µM) | 0.07 (≈ 0.211 µM) | 0.15 (≈ 0.453 µM) | > 100 |  |  |  |  |  |  | 
2 | CO/N=C1\CN(c2nc3c(cc2F)c(=O)c(C(=O)O)cn3C2CC2)CC1CN (stereo not given) [GEMIFLOXACIN] | 0.007 (≈ 0.018 µM) |  |  | 6 (≈ 15.4 µM) | 100 µg/mL (≈ 257 µM) | 0.015 (≈ 0.0385 µM) | 50 µg/mL (≈ 128 µM) | 0.015 (≈ 0.0385 µM) | 0.3 (≈ 0.77 µM) | 0.07 (≈ 0.18 µM) | 0.015 (≈ 0.0385 µM) | 50 (≈ 128 µM) | 50 µg/mL (≈ 128 µM) | 0.015 (≈ 0.0385 µM) | > 100 µg/mL |  |  |  | 
3 | COc1c(C)cc2c([nH]c3c2c(F)cc2c(=O)c(C(=O)O)cn(C4CC4)c23)c1C | 0.07 (≈ 0.177 µM) | > 30 | 31 (≈ 78.6 µM) | > 100 | inactive | 25 (≈ 63.4 µM) | > 100 µg/mL | 6 (≈ 15.2 µM) | > 100 | > 100 | 6 (≈ 15.2 µM) | > 100 | inactive | > 100 | inactive | 3 | > 10 | 1.7 | 
4 | Cc1ccc2c(c1)[nH]c1c2c(F)cc2c(=O)c(C(=O)O)cn(C3CC3)c21 | 0.07 (≈ 0.2 µM) | 3 (≈ 8.56 µM) | > 300 |  | inactive | > 100 | inactive | > 100 | > 100 | > 100 | > 100 |  | inactive | > 100 | inactive | > 10 | > 10 | > 10 | MIC [4]: inactive; MIC [12]: inactive
5 | COc1ccc2c(c1)[nH]c1c2c(F)cc2c(=O)c(C(=O)O)cn(C3CC3)c21 | 0.07 (≈ 0.191 µM) | 4.8 (≈ 13.1 µM) | 48 (≈ 131 µM) | > 100 | > 100 µg/mL | 3 (≈ 8.19 µM) | > 100 µg/mL | 3 (≈ 8.19 µM) | 50 (≈ 136 µM) | > 100 | 1.5 (≈ 4.09 µM) | > 100 | inactive | > 100 | inactive | 4.9 | > 10 | 2.4 | 
6 | COc1c(N2C[C@@H]3CCCN[C@@H]3C2)c(F)cc2c(=O)c(C(=O)O)cn(C3CC3)c12 [MOXIFLOXACIN] | 0.015 (≈ 0.0374 µM) | 0.85 (≈ 2.12 µM) | 5 (≈ 12.5 µM) | 12 (≈ 29.9 µM) | 50 µg/mL (≈ 125 µM) | 0.07 (≈ 0.174 µM) | 50 µg/mL (≈ 125 µM) | 0.03 (≈ 0.0747 µM) | 0.15 (≈ 0.374 µM) | 0.7 (≈ 1.74 µM) | 0.03 (≈ 0.0747 µM) | 50 (≈ 125 µM) |  | 0.03 (≈ 0.0747 µM) | > 100 µg/mL |  |  |  | 
7 | O=C(O)c1cn(C2CC2)c2c(cc(F)c3c2[nH]c2ccsc23)c1=O | 0.003 (≈ 0.00876 µM) | 1.1 (≈ 3.21 µM) | 100 (≈ 292 µM) | 12 (≈ 35.1 µM) | > 100 µg/mL | 0.03 (≈ 0.0876 µM) | 50 µg/mL (≈ 146 µM) | 0.03 (≈ 0.0876 µM) | 3 (≈ 8.76 µM) | 50 (≈ 146 µM) | 0.015 (≈ 0.0438 µM) | > 100 | > 100 µg/mL | 1.5 (≈ 4.38 µM) | > 100 µg/mL | 6.4 | > 10 | 4.4 | 
8 | O=C(O)c1cn(C2CC2)c2c(cc(F)c3c4ccc(F)cc4[nH]c32)c1=O | 0.003 (≈ 0.00847 µM) | 1.8 (≈ 5.08 µM) | 28 (≈ 79 µM) | 1.5 (≈ 4.23 µM) | > 100 µg/mL | 0.07 (≈ 0.198 µM) | 3 µg/mL (≈ 8.47 µM) | 0.07 (≈ 0.198 µM) | 12 (≈ 33.9 µM) | > 100 | 0.15 (≈ 0.423 µM) | > 100 | > 100 µg/mL | 25 (≈ 70.6 µM) | inactive | 3.5 | > 10 | 0.8 | Activity [19]: Active; Activity [20]: Active; Activity [21]: Active
9 | Cc1c2ccncc2c(C)c2c1[nH]c1ccccc12 [ELLIPTECINE] |  |  |  |  |  |  |  |  |  |  |  |  |  |  |  | 3.4 | > 10 | 1.6 | 
10 | C[C@H]1COc2c(N3CCN(C)CC3)c(F)cc3c(=O)c(C(=O)O)cn1c23.C[C@H]1COc2c(N3CCN(C)CC3)c(F)cc3c(=O)c(C(=O)O)cn1c23.O [LEVOFLOXACIN] | 0.03 |  |  | 25 | > 100 µg/mL | 0.15 | > 100 µg/mL | 0.07 | 0.15 | 0.3 | 0.15 | 100 | 25 µg/mL |  | 50 µg/mL |  |  |  | 
11 | O=C(O)c1cn(C2CC2)c2c(cc(F)c3c4ccccc4[nH]c32)c1=O | 0.015 (≈ 0.0446 µM) | 1.7 (≈ 5.05 µM) | 35 (≈ 104 µM) | 12 (≈ 35.7 µM) | > 100 µg/mL | 0.15 (≈ 0.446 µM) | > 100 µg/mL | 0.3 (≈ 0.892 µM) | 12 (≈ 35.7 µM) | > 100 | 0.03 (≈ 0.0892 µM) | > 100 | > 100 µg/mL | 50 (≈ 149 µM) | inactive | 6.4 | > 10 | 3.6 | 

From ChEMBL document CHEMBL1212890, “Synthesis and biological evaluation of tetracyclic fluoroquinolones as antibacterial and anticancer agents” (Bioorg Med Chem, 2010)
